Kir21 block: blocks the mouse Kir2.1 inward-rectifier potassium channel; P35561; 0.85% of 310,000 active; HEK293-Kir2.1, FluxOR thallium flux fluorescence; hits give low values; AID 1672; B-score at 10 µM;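 active = fluorescence ratio B-score at or below minus 3 SD of library scores, with starting-brightness B-score within 2 SD, cut at about -4.2 in these data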;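 also: channel flux triggered by added potassium and thallium sulfate stimulus; B-score of peak minus minimum fluorescence over baseline after thallium stimulus; more negative B-score means stronger Kir2.1 block with less thallium influx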
KCNK3 block: human KCNK3 channel inhibition, primary screen; CHO-KCNK3 thallium flux, FluxOR fluorescence; hits give low values; AID 602410; O14649; B-score at 10 µM; 0.84% of 340,000 active;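 active = B-score under library mean minus 4 SD, starting fluorescence ratio at most library mean plus 5 SD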;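 also: more negative B-score means stronger inhibition of thallium flux through KCNK3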
KCNQ1 inh: blocks the human KCNQ1 potassium channel; P51787; CHO-K1 KCNQ1, FluxOR thallium flux fluorescence; hits give high values; B-score at 10 µM; 1.3% of 310,000 active;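 active = compounds whose thallium flux B-score, printed positive for inhibition, exceeds three library SD while starting fluorescence stays within three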;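 also: channel opened by potassium depolarization with thallium stimulus after 20 min compound exposure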
KCNK9 block: human KCNK9 channel inhibition | Q9NPC2 | HEK293 KCNK9, FluxOR thallium flux fluorescence; hits give low values | B-score at 10 µM | 1.2% of 310,000 active | AID 488922;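 active = ratio B-score over 3 SD below the library mean, with starting fluorescence within 5 SD of its mean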;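 also: negative B-score means less thallium flux so channel inhibition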
Target sequence (Q9NPC2 whole entry, looked up): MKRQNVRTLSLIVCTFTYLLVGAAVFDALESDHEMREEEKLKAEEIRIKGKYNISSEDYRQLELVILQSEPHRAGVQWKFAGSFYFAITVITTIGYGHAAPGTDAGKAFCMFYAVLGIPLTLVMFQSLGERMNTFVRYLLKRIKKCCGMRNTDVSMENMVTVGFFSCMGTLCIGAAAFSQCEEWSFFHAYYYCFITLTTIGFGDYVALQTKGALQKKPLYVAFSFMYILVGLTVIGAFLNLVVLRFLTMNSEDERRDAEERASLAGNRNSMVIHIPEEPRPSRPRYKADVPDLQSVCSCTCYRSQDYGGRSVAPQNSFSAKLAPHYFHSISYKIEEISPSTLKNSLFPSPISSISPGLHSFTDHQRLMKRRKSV
KCNQ1 act: human KCNQ1 channel potentiation or activation | P51787 | B-score at 10 µM | CHO-K1 KCNQ1, thallium flux FluxOR fluorescence; hits give high values | 0.35% of 310,000 active;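 active = fluorescence ratio B-score, a plate-corrected score, at least three library SD, with initial intensity B-score within 5 SD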
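Assay system: stable KCNQ1 CHO-K1 line; medium: assay buffer, equal DMSO in all wells; timing: 90 min dye loading and 20 min compound exposure, both at room temperature; technique: kinetic FluxOR thallium fluorescence, 10-s 1-Hz baseline, 110-s post-stimulus read; read-out basis: B score of baseline-normalized fluorescence ratio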
hERG rescue: compounds protecting human hERG from proarrhythmic drug block. Q12809. CHO-hERG, FluxOR thallium flux, dofetilide IC70 present. activation (rescue from dofetilide block), less the hit threshold, % at 10 µM. 0.51% of 310,000 active. AID 1511;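 active = activation above the mean of controls blocked by dofetilide plus 5 SD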;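 also: thallium influx through hERG after potassium depolarization seen as dye fluorescence rise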
KCNK9 inh conf: confirmation of human KCNK9 potassium channel inhibitors; shares compounds with KCNK9 block; HEK293 KCNK9 cells, FluxOR thallium flux fluorescence; inhibition, % at 10 µM; 43% of 4,900 active;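 active = thallium signal inhibited by more than 5 SD of the compound-free buffer control wells, on both duplicate plates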
Kir21 sel: selectivity of KCNK9 modulators against mouse Kir2.1 | shares compounds with KCNK9 block | Kir2.1 cells, FluxOR thallium flux fluorescence | inhibition, % at 10 µM | 4% of 4,900 active | AID 492993;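 active = thallium signal drop more than 5 SD beyond the mean of the no-compound control wells, seen in both duplicate plates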;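 also: signal is fluorescence rise after thallium addition divided by baseline fluorescence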
KCNK9 uninduced: second counter-screen for KCNK9 modulators: effect in non-induced cells; shares compounds with KCNK9 block; non-induced KCNK9-HEK293, FluxOR thallium flux; inhibition, % at 10 µM; 40% of 4,900 active; AID 492997;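 active = thallium signal drop beyond 5 SD of the untreated control mean, on both duplicate plates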
KCNK3 inh conf: human KCNK3 channel inhibition, confirmation assay. AID 651638. ratio percent of control, % at 10 µM. shares compounds with KCNK3 block. CHO-KCNK3 thallium flux, FluxOR fluorescence; 0% buffer, 100% carvedilol maximal block. 99% of 2,400 active;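 active = ratio percent of control, averaged over triplicates, above buffer control mean plus 5 SD, cut at about 64% in these data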;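 also: ratio is the fluorescence rise from min to max over baseline after thallium stimulus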
KCNK3 noninduced: KCNK3 inhibitor counter-screen hit in non-induced cells; shares compounds with KCNK3 block; non-induced KCNK3 parental cells, FluxOR thallium flux; hits give low values; thallium flux ratio (lower = more inhibition) at 10 µM; 40% of 2,400 active;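 active = thallium flux ratio, averaged over three wells, more than 5 SD below the buffer control mean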;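 also: host cells are CHO cells without KCNK3 induction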
Hits are given with their value; - = inactive; . = no result shown. Compounds with a hit are over-represented: about 3.7% of the library has one in this group of screens.

SMILES	Kir21 block	KCNK3 block	KCNQ1 inh	KCNK9 block	KCNQ1 act	hERG rescue	KCNK9 inh conf	Kir21 sel	KCNK9 uninduced	KCNK3 inh conf	KCNK3 noninduced
Cc1ccc(C(=O)C[n+]2ccc3ccccc3c2)cc1	-	-	-	-	-	-	.	.	.	.	.
O=C(Cc1ccccc1)N/N=C/c1cc(Br)cc(Br)c1O	-	-	-	-	-	-	.	.	.	.	.
COc1ccc(C(=O)C2CCCN(C(=O)CCc3ccccn3)C2)c(C)c1 (stereo unspecified)	-	-	-	-	-	-	-	-	-	.	.
COc1ccc(C(=O)C(CCCCC(CN(C)C)C(=O)c2ccc(OC)cc2)CN(C)C)cc1 (stereo unspecified)	-	-	-	-	-	-	.	.	.	.	.
CCCCC[C@H](O)/C=C/[C@H]1CCC(=O)[C@@H]1CCCCCCC(=O)N1CCCCC1CO (stereo partly specified)	-	-	-	-12	-	-	60%	-	-	85	-
CCOc1ccccc1NC(=O)CN(C)S(=O)(=O)c1ccc(OC)c(C)c1	-	-	-	-15	-	-	50%	-	-	95	-
CON(C)S(=O)(=O)NC(=O)C1=C(N2CCCC2)COC1=O	.	-	.	.	.	.	.	.	.	.	.
O=C(Nc1cccc(S(=O)(=O)N2CCCCC2)c1)c1ccco1	.	-	.	.	.	.	.	.	.	.	.
O=C1CCC(C(=O)N2CCCC(C(=O)c3ccc4ccccc4c3)C2)=NN1 (stereo unspecified)	-	-	-	-	-	-	.	.	.	.	.
Fc1ccc(C(CCCn2nnc(-c3cccnc3)n2)c2ccc(F)cc2)cc1	-	-15	15	-12	-	-	55%	-	38%	148	-
CC(C)(C)CC(=O)Nc1ccccc1N1CCN(c2ccc(F)cc2)CC1	-	-9	-	-12	-	-	73%	-	37%	120	0.14
COc1ccc(/C(C#N)=C/c2c(-c3ccc(Cl)cc3)nc3c(C)cccn23)cc1	-	-10	-	-11	-	-	42%	-	29%	101	0.15
Cc1noc(C)c1CSc1nc2ccccc2c(=O)n1-c1ccc(Cl)cc1	-	-	-	-	-	-	-	-	-	.	.
CC(C)N(Cc1nc(-c2ccc(Cl)cc2)no1)C(=O)C(c1ccccc1)c1ccccc1	-	-9.9	-	-10	-	-	55%	-	40%	129	0.13
c1ccc(-c2nnsc2-c2ccccc2)cc1	-	-	-	-	-	-	.	.	.	.	.
Cc1ccc2c(CN(C)Cc3ccccc3)cc(=O)oc2c1C	-	-9.3	-	-	-	-	-	-	-	92	-
CC(C)CCN(C(=S)Nc1cccc(C(F)(F)F)c1)C(C)c1ccccn1 (stereo unspecified)	-	-14	-	-9.3	-	-	64%	-	42%	130	0.13
CC1CCN(C(=O)N2c3ccccc3Sc3ccccc32)CC1	-	-11	11	-9.3	-	-	58%	-	46%	113	0.13
COc1ccc(C(CNC(=O)CN2C(=O)NC(C)(c3ccc4ccccc4c3)C2=O)N2CCCC2)cc1 (stereo unspecified)	.	-	.	.	.	.	.	.	.	.	.
Cc1ccc(C(C(=O)NC2CCCC2)N(C(=O)c2csnn2)C2CCCC2)o1 (stereo unspecified)	-	-	-	-	-	-	.	.	.	.	.
CC(NC(=O)c1ccco1)C12CC3CC(CC(C3)C1)C2 (stereo unspecified)	.	-	.	.	.	.	.	.	.	.	.

Compound activity from PubChem.
